In ChEMBL document CHEMBL4616671, “Identification of N-Phenyl-7H-pyrrolo[2,3-d]pyrimidin-4-amine Derivatives as Novel, Potent, and Selective NF-κB Inducing Kinase (NIK) Inhibitors for the Treatment of Psoriasis” (J Med Chem, 2020):

Columns and labels:
[1] = target: T1, Mitogen-activated protein kinase kinase kinase 14 (Homo sapiens, UniProt Q99558); test: Inhibition of recombinant N-terminal GST-fused human NIK (319 to 947 residues) expressed in baculovirus expression system incubated for 120 mins in presence of ATP by ADP-glo based luminescence assay
Summary of the method: (§1)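 ADP-Glo luminescence assay with recombinant human MAP3K14. Buffer: Tris pH 7.5, 2 mM DTT, 2 mM MgCl₂, 100 µM Na₃VO₄, 0.02 mg/mL BSA, 5% DMSO; ATP 10 µM. Reaction 120 min at room temperature; ADP-Glo reagent 40 min, then detection reagent 40 min. Mean ± SD from two independent experiments.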
Target sequence in this assay (Q99558 whole entry, the tested form may be a part): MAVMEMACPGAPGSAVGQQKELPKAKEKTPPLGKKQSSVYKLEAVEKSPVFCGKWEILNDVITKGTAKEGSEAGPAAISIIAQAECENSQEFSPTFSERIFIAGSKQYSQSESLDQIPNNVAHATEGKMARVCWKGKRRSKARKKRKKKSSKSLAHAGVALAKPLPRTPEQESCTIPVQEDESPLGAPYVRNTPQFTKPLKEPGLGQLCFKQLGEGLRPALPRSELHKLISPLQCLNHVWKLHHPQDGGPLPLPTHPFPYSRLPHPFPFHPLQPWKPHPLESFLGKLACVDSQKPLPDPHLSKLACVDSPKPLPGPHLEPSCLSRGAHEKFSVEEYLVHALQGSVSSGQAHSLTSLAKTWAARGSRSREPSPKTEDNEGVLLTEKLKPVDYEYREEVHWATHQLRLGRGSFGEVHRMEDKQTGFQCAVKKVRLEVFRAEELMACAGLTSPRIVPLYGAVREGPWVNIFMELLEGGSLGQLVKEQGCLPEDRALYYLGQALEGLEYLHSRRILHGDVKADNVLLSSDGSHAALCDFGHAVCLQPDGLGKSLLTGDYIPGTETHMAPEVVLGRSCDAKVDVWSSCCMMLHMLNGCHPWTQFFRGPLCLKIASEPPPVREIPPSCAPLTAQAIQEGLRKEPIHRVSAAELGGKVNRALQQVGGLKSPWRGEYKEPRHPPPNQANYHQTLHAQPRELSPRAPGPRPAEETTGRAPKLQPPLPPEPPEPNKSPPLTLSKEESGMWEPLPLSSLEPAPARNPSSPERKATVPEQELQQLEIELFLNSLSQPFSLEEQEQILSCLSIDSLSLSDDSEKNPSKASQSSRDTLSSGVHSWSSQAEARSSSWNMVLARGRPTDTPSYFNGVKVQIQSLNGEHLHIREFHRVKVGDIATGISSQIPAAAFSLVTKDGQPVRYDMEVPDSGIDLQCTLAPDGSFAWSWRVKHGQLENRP

T-cell [2] = test: Antiinflammatory activity in mouse T cells assessed as inhibition of conA-induced induced T cell proliferation at 2 uM incubated for 48 hrs by CCK8 assay relative to control; format: functional
J774 = test: Antiinflammatory activity in mouse J774 cells assessed as inhibition of LPS-induced NO production at 1 uM preincubated for 2 hrs followed by LPS stimulation and measured after 22 hrs by Griess reagent based assay relative to control; format: functional
Summary of the method: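 J774 macrophages seeded at 2*10^4 cells/mL, 24 h at 37 °C 5% CO₂; compound in DMSO at 1 µM, 3 replicate wells, 2 h pre-incubation, then LPS at 1 ug/mL final for 22 h. Supernatant nitrite read with Griess reagent at 540 nm against a sodium nitrite standard curve. Inhibition % = (model − compound)/(model − control) NO ×100; mean ± SD, three independent experiments.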

T-cell [3] = test: Antiinflammatory activity in mouse T cells assessed as inhibition of conA-induced induced T cell proliferation at 0.4 uM incubated for 48 hrs by CCK8 assay relative to control; format: functional
T-cell [4] = test: Growth inhibition of mouse T cells at 10 uM after 48 hrs by CCK8 assay; format: cell-based
Summary of the method: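 Unstimulated mouse splenic T cells exposed to compound at 10 µM. Growth read by CCK-8 absorbance; […]. Mean ± SD, three independent experiments.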

[5] = Elimination half life in monkey liver microsomes incubated for 10 mins followed by potassium phosphate buffer addition and measured after 5 to 60 mins by LC-MS/MS analysis; format: ADME, Macaca mulatta, Microsome; conditions: rhesus monkey, read-out: beta t1/2
Summary of the method: (§2)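 Rat, dog, monkey or human liver microsomes pre-incubated with compound at 37 °C for 10 min; reaction started after pre-warming and stopped at 5, 15, 30, 60 min with chilled quench containing tolbutamide and labetalol. No-cofactor control in 100 mM potassium phosphate for 60 min. LC-MS/MS analysis; first-order fit: k = −slope, T1/2 = 0.693/k, CLint = k/microsomal protein concentration.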

[6] = target: T1, Mitogen-activated protein kinase kinase kinase 14; test: Inhibition of NIK (unknown origin); summary of the method: as §1
Target sequence in this assay (Q99558 whole entry, the tested form may be a part): as above

[7] = Intrinsic hepatic clearance in rat; format: ADME; conditions: in vivo
Summary of the method: (§3)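 Scaled from microsomal intrinsic clearance: CLint,in vitro × microsomal protein per g liver × liver weight per kg body weight.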

[8] = Intrinsic hepatic clearance in monkey; format: ADME, Macaca mulatta; conditions: rhesus monkey, in vivo; summary of the method: as §3
[9] = Elimination half life in human liver microsomes incubated for 10 mins followed by potassium phosphate buffer addition and measured after 5 to 60 mins by LC-MS/MS analysis; format: ADME, Microsome; conditions: read-out: beta t1/2; summary of the method: as §2
[10] = Elimination half life in rat liver microsomes incubated for 10 mins followed by potassium phosphate buffer addition and measured after 5 to 60 mins by LC-MS/MS analysis; format: ADME, Microsome; conditions: read-out: beta t1/2; summary of the method: as §2
[11] = Intrinsic hepatic clearance in human; format: ADME; summary of the method: as §3
[12] = Intrinsic clearance in dog liver microsomes assessed as per mg of protein incubated for 10 mins followed by potassium phosphate buffer addition and measured after 5 to 60 mins by LC-MS/MS analysis; format: ADME, Canis lupus familiaris, Microsome; conditions: read-out: CLH; summary of the method: as §2
[13] = target: T1, Mitogen-activated protein kinase kinase kinase 14; test: Inhibition of NIK in human BEAS2B cells assessed as reduction in LPS-induced IL-6 level preincubated for 8 hrs followed by LPS stimulation and measured after 24 hrs by ELISA; format: cell-based
Summary of the method: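 BEAS-2B cells were grown in DMEM with 10% FBS, seeded at 5000 cells/well, and cultured 24 h at 37 °C in 5% CO2. Compounds were given at 7 concentrations from 10 μM to 0.014 μM (3 replicate wells), with dexamethasone as positive control. After 8 h, LPS (20 μg/mL solution) was added for 24 h. Supernatant IL-6 was read by human IL-6 ELISA; two biological replicates.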
Target sequence in this assay (Q99558 whole entry, looked up, the tested form may be a part): as the sequence (Q99558 whole entry, the tested form may be a part) above

[14] = Intrinsic clearance in monkey liver microsomes assessed as per mg of protein incubated for 10 mins followed by potassium phosphate buffer addition and measured after 5 to 60 mins by LC-MS/MS analysis; format: ADME, Macaca mulatta, Microsome; conditions: rhesus monkey, read-out: CLH; summary of the method: as §2
[15] = Intrinsic clearance in human liver microsomes assessed per mg of protein incubated for 10 mins followed by potassium phosphate buffer addition and measured after 5 to 60 mins by LC-MS/MS analysis; format: ADME, Microsome; conditions: read-out: CLH; summary of the method: as §2
[16] = Intrinsic hepatic clearance in dog; format: ADME, Canis lupus familiaris; conditions: in vivo; summary of the method: as §3
[17] = Elimination half life in dog liver microsomes incubated for 10 mins followed by potassium phosphate buffer addition and measured after 5 to 60 mins by LC-MS/MS analysis; format: ADME, Canis lupus familiaris, Microsome; conditions: read-out: beta t1/2; summary of the method: as §2
[18] = Intrinsic clearance in rat liver microsomes assessed as per mg of protein incubated for 10 mins followed by potassium phosphate buffer addition and measured after 5 to 60 mins by LC-MS/MS analysis; format: ADME, Microsome; conditions: read-out: CLH; summary of the method: as §2
[19] = target: T1, Mitogen-activated protein kinase kinase kinase 14; test: Inhibition of recombinant N-terminal GST-fused human NIK (319 to 947 residues) expressed in baculovirus expression system assessed as residual activity at 1 uM incubated for 120 mins in presence of ATP by ADP-glo based luminescence assay relative to control
Target sequence in this assay (Q99558 whole entry, looked up, the tested form may be a part): as the sequence (Q99558 whole entry, the tested form may be a part) above

Structure (SMILES)	IC50 [1] [nM]	inhibition at 2 µM (T-cell [2]) [%]	inhibition at 1 µM (J774) [%]	inhibition at 0.4 µM (T-cell [3]) [%]	further results
CC(O)(C#Cc1ccc(N2CCCC2)c(Nc2ncnc3[nH]ccc23)c1)c1nccs1 (configuration not stated)	107	–	–	–	–
C[C@H]1CN(c2ccc(C#CC(C)(O)c3nccs3)cc2Nc2ncnc3[nH]ccc23)CCN1 (some centres not stated)	69.2	49.5	62.9	38	–
CC(O)(C#Cc1ccc(N2CCOCC2)c(Nc2c(Cl)cnc3[nH]ccc23)c1)c1nccs1 (configuration not stated)	> 10000	–	–	–	–
COCCN(C)c1ccc(C#CC(C)(O)c2nccs2)cc1Nc1ncnc2[nH]ccc12 (configuration not stated)	72.4	27.9	48	13.3	–
C[C@@](O)(C#Cc1ccc(N2CCOCC2)c(Nc2ncnc3[nH]ccc23)c1)c1nccs1	12	61.2	100	37.6	Activity (T-cell [4]): Toxic
CC(O)(C#Cc1ccc2c(c1)N(c1nc(N)ncc1Cl)CC2)c1nccs1 (configuration not stated)	4.7	59.6	43.9	19	half-life [5]: 6.66 min; Ki [6]: 0.4 nM; CLH [7]: 254 mL/min/kg; CLH [8]: 300 mL/min/kg; half-life [9]: 33.9 min; half-life [10]: 9.82 min; CLH [11]: 38.6 mL/min/kg; microsomal CLint [12]: 192 µL/min/mg; inhibition [13]: Dose-dependent effect; microsomal CLint [14]: 208 µL/min/mg; microsomal CLint [15]: 40.8 µL/min/mg; CLH [16]: 276 mL/min/kg; half-life [17]: 7.22 min; microsomal CLint [18]: 141 µL/min/mg
CC(O)(C#Cc1ccc(N2CCOCC2)c(Nc2ncnc3[nH]ncc23)c1)c1nccs1 (configuration not stated)	8.63	24.7	35.9	14.8	–
C[C@](O)(C#Cc1ccc(N2CCOCC2)c(Nc2ncnc3[nH]ccc23)c1)c1nccs1	136	60.1	74.3	39.5	Activity (T-cell [4]): Non-Toxic
CC(O)(C#Cc1ccc(N2CC3CC2CN3)c(Nc2ncnc3[nH]ccc23)c1)c1nccs1 (configuration not stated)	200	–	–	–	–
CC(O)(C#Cc1cccc(Nc2ncnc3[nH]ccc23)c1)c1nccs1 (configuration not stated)	1640	–	–	–	–
CC(O)(C(=O)Nc1ccc(N2CCOCC2)c(Nc2ncnc3[nH]ccc23)c1)c1nccs1 (configuration not stated)	1400	–	–	–	–
CC(O)(C#Cc1ccc(OC2CCOCC2)c(Nc2ncnc3[nH]ccc23)c1)c1nccs1 (configuration not stated)	112	42.9	68.3	19.9	–
O=C(Nc1ccc(N2CCOCC2)c(Nc2ncnc3[nH]ccc23)c1)NC1CCCC1	–	–	–	–	Activity [19]: 76.4%
OC1(C#Cc2ccc(N3CCOCC3)c(Nc3ncnc4[nH]ccc34)c2)CCCC1	645	–	–	–	–
OC1(C#Cc2ccc(N3CCOCC3)c(Nc3ncnc4[nH]ccc34)c2)CCCCC1	1270	–	–	–	–
O=C(Nc1ccc(N2CCOCC2)c(Nc2ncnc3[nH]ccc23)c1)C1CCCC1	–	–	–	–	Activity [19]: 77.3%
CC(O)(C#Cc1ccc(N2CCOCC2)c(Nc2c(F)cnc3[nH]ccc23)c1)c1nccs1 (configuration not stated)	1380	–	–	–	–
CC(O)(C#Cc1ccc(N2CCNCC2)c(Nc2ncnc3[nH]ccc23)c1)c1nccs1 (configuration not stated)	47.9	39.9	68	20.3	–

Structure (SMILES)	IC50 [1] [nM]	inhibition at 2 µM (T-cell [2]) [%]	inhibition at 1 µM (J774) [%]	inhibition at 0.4 µM (T-cell [3]) [%]	further results
CC(O)(C#Cc1ccc(N2CCOCC2)c(Nc2ccnc3[nH]ccc23)c1)c1nccs1 (configuration not stated)	6.59	50.2	60.4	19	–
CC(C)(O)C#Cc1ccc(N2CCOCC2)c(Nc2ncnc3[nH]ccc23)c1	2710	–	–	–	–
CN(C)c1ccc(C#CC(C)(O)c2nccs2)cc1Nc1ncnc2[nH]ccc12 (configuration not stated)	22.5	–	–	–	–
CCN1CCN(c2ccc(C#CC(C)(O)c3nccs3)cc2Nc2ncnc3[nH]ccc23)CC1 (configuration not stated)	34.5	33.7	67.4	24.1	–
CC(O)(C#Cc1ccc(N2CCOCC2)c(Nc2ncnc3[nH]ccc23)c1)c1cccs1 (configuration not stated)	50.4	–	–	–	–
CN(C)CCN(C)c1ccc(C#CC(C)(O)c2nccs2)cc1Nc1ncnc2[nH]ccc12 (configuration not stated)	484	–	–	–	–
CC(O)(C#Cc1ccc(N2CCOCC2)c(Nc2ncnc3sccc23)c1)c1nccs1 (configuration not stated)	179	–	–	–	–
CN1CCC(Oc2ccc(C#CC(C)(O)c3nccs3)cc2Nc2ncnc3[nH]ccc23)CC1 (configuration not stated)	705	–	–	–	–
CC(O)(C#Cc1ccc(N2CCOCC2)c(Nc2ncnc3[nH]ccc23)c1)C1CCCC1 (configuration not stated)	2240	–	–	–	–
CCS(=O)(=O)N1CCN(c2ccc(C#CC(C)(O)c3nccs3)cc2Nc2ncnc3[nH]ccc23)CC1 (configuration not stated)	8.22	32.5	34.5	14	–
CC(=O)N1CCN(c2ccc(C#CC(C)(O)c3nccs3)cc2Nc2ncnc3[nH]ccc23)CC1 (configuration not stated)	17.8	31.5	29.3	16.2	–
CC(O)(C#Cc1ccc(N2CCC(N3CCOCC3)CC2)c(Nc2ncnc3[nH]ccc23)c1)c1nccs1 (configuration not stated)	15.3	34.5	57.7	32.2	–
CN1CCCN(c2ccc(C#CC(C)(O)c3nccs3)cc2Nc2ncnc3[nH]ccc23)CC1 (configuration not stated)	60.1	47.7	67.3	35.5	–
CC(O)(C#Cc1ccc(N2CCOCC2)c(Nc2ccnc(N)n2)c1)c1nccs1 (configuration not stated)	11.4	31.4	58.5	27.4	–
CN1CCN(c2ccc(C#CC(C)(O)c3nccs3)cc2Nc2ncnc3[nH]ccc23)CC1 (configuration not stated)	78.3	43.7	78.5	33	–
CC(O)(C#Cc1ccc(N2CCN(S(=O)(=O)C3CC3)CC2)c(Nc2ncnc3[nH]ccc23)c1)c1nccs1 (configuration not stated)	16.2	32.3	37.2	16.9	–
C[C@@H]1CN(c2ccc(C#CC(C)(O)c3nccs3)cc2Nc2ncnc3[nH]ccc23)CCN1 (some centres not stated)	209	–	–	–	–
